In ChEMBL document CHEMBL1821560, “Inhibitors of androgen receptor activation function-2 (AF2) site identified through virtual screening” (J Med Chem, 2011) one finds inhibition, IC50 and viability data, which are given here for six compounds.

pIC50: −log10 of the molar value. Calls of active or inactive are those of the source. The rule behind the calls is not given here.

For assay [1], the target named is T1, Androgen receptor (Homo sapiens) (UniProt P10275).
T1 sequence (whole entry): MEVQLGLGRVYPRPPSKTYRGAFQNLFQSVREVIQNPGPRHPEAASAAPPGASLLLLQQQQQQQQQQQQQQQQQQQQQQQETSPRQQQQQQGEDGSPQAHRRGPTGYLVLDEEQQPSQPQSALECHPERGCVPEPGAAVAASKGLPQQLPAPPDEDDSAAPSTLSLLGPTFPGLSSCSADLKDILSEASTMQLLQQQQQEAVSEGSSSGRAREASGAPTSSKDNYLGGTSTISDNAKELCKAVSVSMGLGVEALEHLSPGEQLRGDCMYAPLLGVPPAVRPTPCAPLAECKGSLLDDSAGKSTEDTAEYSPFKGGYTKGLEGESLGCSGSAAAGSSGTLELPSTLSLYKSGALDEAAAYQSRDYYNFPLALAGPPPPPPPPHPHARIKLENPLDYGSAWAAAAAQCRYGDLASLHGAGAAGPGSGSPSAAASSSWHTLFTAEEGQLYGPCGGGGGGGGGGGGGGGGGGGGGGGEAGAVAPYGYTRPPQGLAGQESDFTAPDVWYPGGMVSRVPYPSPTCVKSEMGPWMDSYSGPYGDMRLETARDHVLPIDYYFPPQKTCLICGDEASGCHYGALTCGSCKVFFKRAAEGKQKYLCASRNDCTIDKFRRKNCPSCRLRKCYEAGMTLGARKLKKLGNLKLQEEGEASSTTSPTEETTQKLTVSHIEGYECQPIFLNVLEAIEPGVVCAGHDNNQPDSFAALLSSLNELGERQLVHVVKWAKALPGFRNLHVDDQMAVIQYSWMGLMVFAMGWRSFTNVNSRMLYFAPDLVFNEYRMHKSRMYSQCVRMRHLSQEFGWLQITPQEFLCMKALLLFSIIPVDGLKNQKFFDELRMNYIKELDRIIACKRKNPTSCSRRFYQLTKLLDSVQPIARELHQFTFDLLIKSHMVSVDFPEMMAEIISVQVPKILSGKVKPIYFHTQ
Nature of the assay: (§1) Displacement of SRC2-3 peptide from human AR ligand binding site expressed in Escherichia coli BL21 by AF2 FP assay. The procedure, abridged:
(§2)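 Purified AR LBD (2 μM) with FITC-SRC2-3 peptide (5 nM), compound 0–200 μM, in 25 mM HEPES pH 7.5, 50 mM NaCl, 0.01% NP-40, 2 μM DHT; 2 h incubation, FP read at ex 485/em 530 nm. Triplicate, means ± SD; IC50 by nonlinear four-parameter fit, Ki via Kenakin equation.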

Assay [2] concerns the target T2, Androgen receptor (Homo sapiens, UniProt P10275).
T2 sequence (P10275 whole entry): T1 sequence (whole entry)
The description is as §1. The procedure, abridged:
as §2

Assay [3] addresses T1, Androgen receptor (Homo sapiens). Kind of assay: (§3) Inhibition of human AR AF2 site expressed in human LNCap cells coexpressing eGFP -ARR2PB assessed as inhibition of transcriptional activity. The format is cell-based. The procedure, abridged:
(§4)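 LNCaP cells stably carrying eGFP under androgen-responsive ARR2PB promoter, kept 5 days in phenol-red-free RPMI 1640 with 5% CSS, then plated at 35 000 cells/well with 0.1 nM R1881 plus compound 0–100 μM; after 3 days eGFP fluorescence read (ex 485, em 535 nm).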

In assay [4] the target is T2, Androgen receptor. The assay is described as §3. The format is cell-based. The procedure, abridged: as §4
The next assay concerns LNCaP. Nature of the assay: Cytotoxicity against human LNCAP cells at 50 uM assessed as cell viability after 72 hrs by MTS assay. The format is functional. The procedure, abridged:
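LN-ARR2PBeGFP LNCaP cells exposed to compound for 72 h, then MTS reagent added and incubated 2 h at 37 °C in 5% CO2; absorbance read-out of proliferation/viability.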

For assay [5], the target named is T3, Androgen receptor (Rattus norvegicus) (UniProt P15207).
T3 sequence (whole entry): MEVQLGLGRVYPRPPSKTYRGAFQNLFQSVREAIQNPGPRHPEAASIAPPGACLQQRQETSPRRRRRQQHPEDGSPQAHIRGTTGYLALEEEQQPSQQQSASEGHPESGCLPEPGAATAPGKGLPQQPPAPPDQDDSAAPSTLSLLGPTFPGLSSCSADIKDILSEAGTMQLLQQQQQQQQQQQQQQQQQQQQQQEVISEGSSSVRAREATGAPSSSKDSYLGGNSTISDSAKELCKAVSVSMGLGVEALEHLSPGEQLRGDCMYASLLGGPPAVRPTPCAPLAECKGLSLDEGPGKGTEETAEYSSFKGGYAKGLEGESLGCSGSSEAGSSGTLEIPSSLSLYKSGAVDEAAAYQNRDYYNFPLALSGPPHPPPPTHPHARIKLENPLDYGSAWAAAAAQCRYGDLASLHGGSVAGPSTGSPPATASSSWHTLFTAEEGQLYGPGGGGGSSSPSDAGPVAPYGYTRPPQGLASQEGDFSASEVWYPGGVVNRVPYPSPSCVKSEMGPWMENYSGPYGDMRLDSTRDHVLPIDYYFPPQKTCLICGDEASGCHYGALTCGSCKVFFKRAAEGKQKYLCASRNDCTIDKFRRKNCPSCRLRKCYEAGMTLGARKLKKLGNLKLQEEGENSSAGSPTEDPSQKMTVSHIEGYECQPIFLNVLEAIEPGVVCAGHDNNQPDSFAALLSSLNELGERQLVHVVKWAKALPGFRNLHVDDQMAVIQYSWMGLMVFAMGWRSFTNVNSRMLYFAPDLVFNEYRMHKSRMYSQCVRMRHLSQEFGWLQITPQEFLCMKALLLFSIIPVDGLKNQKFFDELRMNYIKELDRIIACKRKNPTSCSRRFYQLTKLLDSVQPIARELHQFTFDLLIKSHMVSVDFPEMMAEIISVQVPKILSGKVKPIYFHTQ
Nature of the assay: Displacement of androgen from His-GST tagged rat AR hormone binding site at 10 uM assessed as decrease in fluorescence polarization. The procedure, abridged: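 Hormone-site competition run with Polar Screen Androgen Receptor Competitor Green kit per manufacturer's protocol; compounds tested at 10 μM.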
(Fluorescence polarisation rises when a labelled molecule tumbles more slowly, as on binding a larger partner.)

Consider `Oc1ccc(C2Nc3cccc4cccc(c34)N2)cc1O`, for which the inhibition entry in assay [1] and in assay [3] was “Dose-dependent effect” throughout. The pIC50 was 4.51 at Androgen receptor [2] and 4.73 at Androgen receptor [4]. The viability at 50 µM in the assay with LNCaP turned out to be 121%. For the same compound, in assay [5], the inhibition entry was “inactive”.

Regarding `COc1cc(C2Nc3cccc4cccc(c34)N2)ccc1O`, the pIC50 at Androgen receptor [2] was 4.48; on Androgen receptor [4], 5.34. In addition, in the assay with LNCaP, the viability at 50 µM was 129%. In addition, in assay [5], the inhibition entry was “inactive”.

For `Oc1ccc(C2Nc3cccc4cccc(c34)N2)cc1`, the pIC50 was 4.51 on Androgen receptor [2] and 5.23 at Androgen receptor [4]. In the assay with LNCaP, the viability at 50 µM was determined as 106%. The inhibition entry in assay [5] is “inactive”.

For the compound `CC1=NN(c2ccccc2)C(=O)/C1=N\Nc1ccc(C(=O)O)c(O)c1`, the inhibition entry in assay [1] and in assay [3] was “Dose-dependent effect” each time. The pIC50 is 4.59 on Androgen receptor [2] and 4.48 on Androgen receptor [4]. In the assay on LNCaP, the viability at 50 µM was determined as 50.9%. Further, in assay [5], the inhibition result is “inactive”.

On to `COc1ccc(C2Nc3cccc4cccc(c34)N2)cc1O`, for which the inhibition result in assay [1] and in assay [3] was “Dose-dependent effect” in each case. Besides, the pIC50 at Androgen receptor [2] is 5.09; at Androgen receptor [4] it was 4.46. Further, the viability at 50 µM with LNCaP came to 145%. Besides, the inhibition result in assay [5] is “inactive”.

For the compound `CCOc1cc(C2Nc3cccc4cccc(c34)N2)ccc1O`, the pIC50 at Androgen receptor [2] was 4.50; at Androgen receptor [4], 4.95. In the assay with LNCaP, the viability at 50 µM was 122%. Besides, the inhibition result in assay [5] is “inactive”.

Broadly, the pIC50 is −log10 of the IC50, conventionally taken in molar units. What is called viability is a read-out of living cells in per cent, often relative to untreated cells.
